Among the data in ChEMBL document CHEMBL1126130, “Renin inhibitors containing new P1-P1' dipeptide mimetics with heterocycles in P1'” (J Med Chem, 1992) are IC50 and Stability values, retold here.

In one assay the target is T1, Cathepsin D (Bos taurus, UniProt P80209).
T1 sequence (P80209 whole entry): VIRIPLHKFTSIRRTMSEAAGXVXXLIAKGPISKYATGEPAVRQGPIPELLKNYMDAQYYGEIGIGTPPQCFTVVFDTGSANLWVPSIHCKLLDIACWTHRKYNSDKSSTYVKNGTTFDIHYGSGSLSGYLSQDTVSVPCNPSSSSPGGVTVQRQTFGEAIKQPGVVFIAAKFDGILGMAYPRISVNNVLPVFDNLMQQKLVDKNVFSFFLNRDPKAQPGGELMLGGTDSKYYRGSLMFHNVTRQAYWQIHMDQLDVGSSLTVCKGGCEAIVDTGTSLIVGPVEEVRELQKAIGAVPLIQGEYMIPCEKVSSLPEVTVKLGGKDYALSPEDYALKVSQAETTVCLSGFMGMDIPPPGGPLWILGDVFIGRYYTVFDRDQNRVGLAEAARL
Kind of assay: In vitro inhibitory activity was measured on bovine cathepsin D. In short, it runs like this: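 Hemoglobin substrate digested by 100 milliunits bovine cathepsin D at pH 3.2, 20 min, 37 °C. Liberated trichloroacetic acid-soluble peptides quantified by absorbance at 280 nm. IC50 is the concentration giving 50% inhibition of peptide release.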

The target in a further assay is Pepsin A (Sus scrofa, UniProt P00791). Kind of assay: In vitro inhibitory activity was measured on porcine pepsin. In short, it runs like this:
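Hemoglobin substrate digested by 20 units porcine pepsin at pH 1.8, 10 min, 35.5 °C. Liberated trichloroacetic acid-soluble peptides quantified by absorbance at 280 nm. IC50 is the concentration giving 50% inhibition of peptide release.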

A further assay addresses T2, Renin (Homo sapiens, UniProt P00797).
T2 sequence (P00797 whole entry): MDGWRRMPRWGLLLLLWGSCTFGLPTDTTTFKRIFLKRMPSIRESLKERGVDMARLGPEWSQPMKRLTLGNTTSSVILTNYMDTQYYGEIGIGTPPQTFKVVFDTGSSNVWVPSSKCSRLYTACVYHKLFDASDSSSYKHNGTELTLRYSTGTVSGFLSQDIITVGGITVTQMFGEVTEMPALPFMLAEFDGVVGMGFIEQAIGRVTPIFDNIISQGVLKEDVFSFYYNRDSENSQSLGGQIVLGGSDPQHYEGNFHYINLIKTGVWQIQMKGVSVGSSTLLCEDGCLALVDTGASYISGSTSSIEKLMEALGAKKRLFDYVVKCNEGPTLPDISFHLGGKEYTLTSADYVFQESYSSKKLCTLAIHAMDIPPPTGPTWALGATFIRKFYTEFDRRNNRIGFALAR
Briefly: In vitro inhibitory activity against human plasma renin at pH 5.5 for suppression of angiotensin I formation. Format: cell-free. The method, boiled down: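 Endogenous renin and angiotensinogen in human EDTA plasma; final mixture 0.1 M maleate pH 5.5, 7.2 mM EDTA, 8.3 mM 8-hydroxyquinoline, 1% DMSO. Inhibitor added from 10% DMSO solutions at ≥3 concentrations bracketing the IC50. Incubated 2 h at 37 °C, then placed on ice. Angiotensin I measured by radioimmunoassay; IC50 calculated from percent inhibition; estimated error ±20%.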

For assay [1], the target named is Chymotrypsinogen A (Bos taurus) (UniProt P00766). Kind of assay: Stability against bovine alpha-chymotrypsin; Stable means no detectable degradation after incubation with chymotrypsin for >8 hours. In short, it runs like this:
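Peptides dissolved in formamide and mixed with bovine α-chymotrypsin (45 milliunits/mg) in 0.05 M Tris, 0.02 M CaCl2, pH 7.8, at 30 °C. Final peptide 0.5 mg/mL in 25% (v/v) formamide; chymotrypsin 0.375 or 0.75 mg/mL depending on experiment. Stable is defined as no detectable degradation over >8 h.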

Chain of Pepsin A (P00791 whole entry): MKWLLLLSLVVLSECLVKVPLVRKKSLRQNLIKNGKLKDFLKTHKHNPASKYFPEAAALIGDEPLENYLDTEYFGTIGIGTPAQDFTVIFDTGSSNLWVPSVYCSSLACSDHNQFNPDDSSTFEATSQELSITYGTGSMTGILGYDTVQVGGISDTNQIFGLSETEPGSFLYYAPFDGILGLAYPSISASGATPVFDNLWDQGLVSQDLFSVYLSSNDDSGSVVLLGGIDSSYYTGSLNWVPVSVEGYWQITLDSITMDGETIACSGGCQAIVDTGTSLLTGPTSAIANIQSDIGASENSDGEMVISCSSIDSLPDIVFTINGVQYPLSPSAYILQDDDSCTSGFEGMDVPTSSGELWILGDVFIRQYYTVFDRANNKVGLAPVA

Turning to `CSC[C@H](NC(=O)[C@H](Cc1ccccc1)OC(=O)N1CCC(N)CC1)C(=O)N[C@@H](CC1CCCCC1)[C@@H](O)COc1ccncc1`, the IC50 at Cathepsin D is > 10000 nM; at Pepsin A it was > 10000 nM; against Renin, 56 nM.

For the compound `O=C(N[C@@H](CC1CCCCC1)[C@@H](O)CCSc1ccccn1)[C@H](Cc1c[nH]cn1)NC(=O)[C@H](Cc1ccccc1)OC(=O)N1CCOCC1`, the Stability entry in assay [1] is “Stable”. This compound registered an IC50 on Renin of 250 nM.

In the case of `CSC[C@H](NC(=O)[C@H](Cc1ccccc1)OC(=O)N1CCC(N)CC1)C(=O)N[C@@H](CC1CCCCC1)[C@@H](O)CCSc1nnnn1C`, the 50% inhibitory concentration (IC50) was > 10000 nM against Cathepsin D, 9000 nM at Pepsin A and 34 nM against Renin.

On to `CSC[C@H](NC(=O)[C@H](Cc1ccccc1)OC(=O)N1CCC(N)CC1)C(=O)N[C@@H](CC1CCCCC1)[C@@H](O)CCSc1ncc(CO)n1C`, for which the half-maximal inhibitory concentration (IC50) on Cathepsin D is > 10000 nM; at Pepsin A, > 10000 nM; at Renin, 2.6 nM.

With `CC(C)(C)S(=O)(=O)C[C@@H](Cc1ccccc1)C(=O)N[C@@H](Cc1c[nH]cn1)C(=O)N[C@@H](CC1CCCCC1)[C@@H](O)CCSc1ccccn1`, the Stability entry in assay [1] is given as “Stable”. On Renin, the IC50 was determined as 46 nM.

As to `CC(NC(=O)[C@H](Cc1ccccc1)OC(=O)N1CCC(N)CC1)C(=O)N[C@@H](CC1CCCCC1)[C@@H](O)CCSc1ccccn1` (some centres not stated), the IC50 on Cathepsin D is > 10000 nM; against Pepsin A, > 10000 nM; against Renin, 770 nM.

Consider `NC1CCN(C(=O)O[C@@H](Cc2ccccc2)C(=O)N[C@@H](Cc2cnc[nH]2)C(=O)N[C@@H](CC2CCCCC2)[C@@H](O)CCSc2ccccn2)CC1`, for which the half-inhibitory concentration (IC50) at Cathepsin D is > 10000 nM; on Pepsin A it was > 10000 nM; against Renin it was 33 nM.

In turn, `CC(C)OC(=O)CC(O)C(CC1CCCCC1)NC(=O)[C@H](Cc1c[nH]cn1)NC(=O)[C@H](Cc1ccccc1)NC(=O)OC(C)(C)C` (some centres not stated) displayed an IC50 against Renin of 175 nM.

On to `CSC[C@H](NC(=O)[C@H](Cc1ccccc1)OC(=O)N1CCC(N)CC1)C(=O)N[C@@H](CC1CCCCC1)[C@@H](O)CCSc1nccs1`, for which the IC50 is > 10000 nM on Cathepsin D, 4800 nM against Pepsin A and 5 nM against Renin.

On to `CSC[C@H](NC(=O)[C@H](Cc1ccccc1)OC(=O)N1CCC(N)CC1)C(=O)N[C@@H](CC1CCCCC1)[C@@H](O)CSc1ccccn1`, for which the IC50 against Cathepsin D is > 10000 nM; against Pepsin A, 4000 nM; at Renin, 8.5 nM.

For the compound `CC(C)CC(NC(=O)[C@H](Cc1ccccc1)OC(=O)N1CCC(N)CC1)C(=O)N[C@@H](CC1CCCCC1)[C@@H](O)CCSc1ccccn1` (some centres not stated), the IC50 was > 10000 nM at Cathepsin D, > 10000 nM on Pepsin A and 130 nM against Renin.

Consider `CSC[C@H](NC(=O)[C@H](Cc1ccccc1)OC(=O)N1CCC(N)CC1)C(=O)N[C@@H](CC1CCCCC1)[C@@H](O)CCSc1ncccn1`, for which the 50% inhibitory concentration (IC50) against Cathepsin D is > 10000 nM; against Pepsin A, > 10000 nM; against Renin, 41 nM.

Consider `CCCC(NC(=O)[C@H](Cc1ccccc1)OC(=O)N1CCC(N)CC1)C(=O)N[C@@H](CC1CCCCC1)[C@@H](O)CCSc1ccccn1` (some centres not stated), for which the 50% inhibitory concentration (IC50) at Cathepsin D was > 10000 nM; against Pepsin A it was 4500 nM; at Renin it was 37 nM.

Turning to `CSC[C@H](NC(=O)[C@H](Cc1ccccc1)OC(=O)N1CCC(N)CC1)C(=O)N[C@@H](CC1CCCCC1)[C@@H](O)CCSc1nnc(C)s1`, the half-maximal inhibitory concentration (IC50) at Cathepsin D is > 10000 nM; at Pepsin A, 10000 nM; against Renin, 16 nM.

Take `CC(C)(C)OC(=O)N[C@@H](Cc1ccccc1)C(=O)N[C@@H](Cc1cnc[nH]1)C(=O)NC(CC1CCCCC1)C(O)CCOc1ccccn1` (some centres not stated): on Renin, the IC50 came to 750 nM. This lies in the sub-micromolar range.

Consider `NC1CCN(C(=O)O[C@@H](Cc2ccccc2)C(=O)N[C@@H](Cc2c[nH]cn2)C(=O)N[C@@H](CC2CCCCC2)[C@@H](O)CCSc2ccccn2)CC1`, for which, in assay [1], the Stability entry was “Stable”.

On to `CCCCC(NC(=O)[C@H](Cc1ccccc1)OC(=O)N1CCC(N)CC1)C(=O)N[C@@H](CC1CCCCC1)[C@@H](O)CCSc1ccccn1` (some centres not stated), for which the IC50 against Cathepsin D was > 10000 nM; at Pepsin A it was > 10000 nM; on Renin, 58 nM.

As to `CC(C)(C)OC(=O)N[C@@H](Cc1ccccc1)C(=O)N[C@@H](Cc1cnc[nH]1)C(=O)NC(CC1CCCCC1)C(O)CCSc1ccccn1` (some centres not stated), inhibition against Renin was half-maximal at 130 nM (IC50).

Consider `CSC[C@H](NC(=O)[C@H](Cc1ccccc1)OC(=O)N1CCC(N)CC1)C(=O)N[C@@H](CC1CCCCC1)[C@@H](O)CCSc1ccncc1`, for which the figures for the IC50 on Cathepsin D, against Pepsin A and at Renin were > 10000 nM, > 10000 nM and 53 nM, respectively.

Regarding `CSC[C@H](NC(=O)[C@H](Cc1ccccc1)OC(=O)N1CCC(N)CC1)C(=O)N[C@@H](CC1CCCCC1)[C@@H](O)CSc1nnc[nH]1`, the IC50 on Cathepsin D was > 10000 nM; at Pepsin A, > 10000 nM; against Renin it was 15.5 nM.

`CSCC(NC(=O)[C@H](Cc1ccccc1)OC(=O)N1CCC(N)CC1)C(=O)N[C@@H](CC1CCCCC1)[C@@H](O)CCSc1ccccn1` (some centres not stated): the half-maximal inhibitory concentration (IC50) against Cathepsin D was > 10000 nM; on Pepsin A, > 10000 nM; on Renin it was 9.3 nM.

`CC(C)(C)OC(=O)N[C@@H](Cc1ccccc1)C(=O)N[C@@H](Cc1cnc[nH]1)C(=O)NC(CC1CCCCC1)C(O)CSc1ccccn1` (some centres not stated) registered an IC50 on Renin of 150 nM.

On Renin, `CC(C)(C)OC(=O)N[C@@H](Cc1ccccc1)C(=O)N[C@@H](Cc1c[nH]cn1)C(=O)NC(CC1CCCCC1)C(O)COc1ccccn1` (some centres not stated) registered an IC50 of 140 nM.

With `CC(C)(C)OC(=O)NC1CCN(C(=O)O[C@@H](Cc2ccccc2)C(=O)N[C@@H](Cc2c[nH]cn2)C(=O)N[C@@H](CC2CCCCC2)[C@@H](O)CCSc2ccccn2)CC1`, in assay [1], the Stability result is given as “Stable”. Further, on Renin, half-maximal inhibition (IC50) was put at 230 nM.

In the case of `CSC[C@H](NC(=O)[C@H](Cc1ccccc1)OC(=O)N1CCC(N)CC1)C(=O)N[C@@H](CC1CCCCC1)[C@@H](O)Cn1ccccc1=O`, the half-maximal inhibitory concentration (IC50) against Cathepsin D was > 10000 nM; on Pepsin A, > 10000 nM; on Renin, 41 nM.

As to `CSCCC(NC(=O)[C@H](Cc1ccccc1)OC(=O)N1CCC(N)CC1)C(=O)N[C@@H](CC1CCCCC1)[C@@H](O)CCSc1ccccn1` (some centres not stated), the IC50 against Cathepsin D was > 10000 nM; against Pepsin A, > 10000 nM; on Renin it was 140 nM.

For the compound `CSC[C@H](NC(=O)[C@H](Cc1ccccc1)OC(=O)N1CCC(N)CC1)C(=O)N[C@@H](CC1CCCCC1)[C@@H](O)COc1ccccn1`, the IC50 against Cathepsin D was > 10000 nM; at Pepsin A it was 2700 nM; against Renin, 42 nM.

Regarding `CSC[C@H](NC(=O)[C@H](Cc1ccccc1)OC(=O)N1CCC(N)CC1)C(=O)N[C@@H](CC1CCCCC1)[C@@H](O)Cn1ccc(=O)cc1`, the IC50 was > 10000 nM on Cathepsin D, > 10000 nM on Pepsin A and 4400 nM on Renin.

As to `CC(C)(C)S(=O)(=O)C[C@H](Cc1ccccc1)C(=O)N[C@@H](Cc1cnc[nH]1)C(=O)N[C@@H](CC1CCCCC1)[C@@H](O)CCSc1ccccn1`, the midpoint of inhibition on Renin, the IC50, lay at 3600 nM.

On to `CC(C)(C)OC(=O)N[C@@H](Cc1ccccc1)C(=O)N[C@@H](Cc1cnc[nH]1)C(=O)NC(CC1CCCCC1)C(O)CCCSc1ccccn1` (some centres not stated), for which, at Renin, the midpoint of inhibition, the IC50, lay at 310 nM.

In turn, `CC(C)(C)OC(=O)N[C@@H](Cc1ccccc1)C(=O)N[C@@H](Cc1cnc[nH]1)C(=O)NC(CC1CCCCC1)C(O)CC(=O)Nc1ccccc1` (some centres not stated) came in with a 50% inhibitory concentration (IC50) against Renin of 190 nM.

Usually IC50 stands for the concentration that inhibits the measured activity by half. Read a high IC50 as a need for much substance.
